From ChEMBL document CHEMBL5316281, “Trojan Horse Siderophore Conjugates Induce Pseudomonas aeruginosa Suicide and Qualify the TonB Protein as a Novel Antibiotic Target” (2023)
The source made the active and inactive calls. No cut-off for these calls is given here. Where a SMILES comes first, the peptide text is derived from it. The star is where a group is joined. X1 = O=C(COCC(=O)*)NCCOCCOCCOCCOCCOCCOCCOCCOCCn1cc(CCCC(=O)Nc2c(CNC(=O)c3cccc(O)c3O)cc(CNC(=O)c3cccc(O)c3O)cc2CNC(=O)c2cccc(O)c2O)nn1

What was measured:
Pseudomonas aeruginosa [1] = assay: Antimicrobial activity against Pseudomonas aeruginosa harboring deltapvdF-deltapchA mutant assessed as decrease in fptA transcription level at 10 uM incubated for 8 hrs in presence of iron-depleted CAA medium by qRT-PCR analysis; format: functional, organism-based
Outline: (§1)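 Cells grown in CAA medium for 8 h at 30 °C with vigorous shaking, with or without 10 μM compound; 2.5 x 10⁸ cells stabilized in two volumes RNAprotect; RNA processed per earlier protocol; RT-qPCR with primer efficiencies from serially diluted genomic DNA; double ΔCT analysis.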

Pseudomonas aeruginosa [2] = assay: Antimicrobial activity against Pseudomonas aeruginosa harboring deltapvdF-deltapchA mutant with PfeA deletion assessed as reduction of bacterial growth at 10 uM by growth kinetic assay; format: functional, organism-based
Outline: (§2)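 Overnight LB culture washed, regrown in CAA at 30 °C, washed, resuspended in CAA at OD600 0.02; fresh sterile-filtered aqueous compound added to 10 µM final; OD600 read in plate reader for 48 h at 30 °C with regular agitation.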

Pseudomonas aeruginosa [3] = assay: Antimicrobial activity against Pseudomonas aeruginosa harboring deltapvdF-deltapchA mutant assessed as inhibition of bacterial growth by measuring minimal inhibitory concentration incubated for 24 hrs in presence of iron-depleted CAA medium; format: functional
Pseudomonas aeruginosa [4] = assay: Antimicrobial activity against Pseudomonas aeruginosa harboring deltapvdF-deltapchA mutant with PirA-PfeA dual deletion assessed as reduction of bacterial growth at 10 uM by growth kinetic assay; format: functional, organism-based; outline: as §2
Pseudomonas aeruginosa [5] = assay: Antimicrobial activity against Pseudomonas aeruginosa harboring deltapvdF-deltapchA mutant assessed as inhibition of bacterial growth by measuring minimal inhibitory concentration incubated for 48 hrs in presence of iron-depleted CAA medium; format: functional
Pseudomonas aeruginosa [6] = assay: Antimicrobial activity against Pseudomonas aeruginosa harboring deltapvdF-deltapchA mutant assessed as increase in pfeA transcription level at 10 uM incubated for 8 hrs in presence of iron-depleted CAA medium by qRT-PCR analysis; format: functional, organism-based; outline: as §1
Pseudomonas aeruginosa [7] = assay: Antimicrobial activity against Pseudomonas aeruginosa harboring deltapvdF-deltapchA mutant with PirA deletion assessed as reduction of bacterial growth at 10 uM by growth kinetic assay; format: functional, organism-based; outline: as §2
Pseudomonas aeruginosa [8] = assay: Antimicrobial activity against Pseudomonas aeruginosa harboring deltapvdF-deltapchA mutant assessed as effect on pirA transcription level at 10 uM incubated for 8 hrs in presence of iron-depleted CAA medium by qRT-PCR analysis; format: functional, organism-based; outline: as §1
Pseudomonas aeruginosa [9] = assay: Antimicrobial activity against Pseudomonas aeruginosa PAO1 assessed as inhibition of bacterial growth in presence of iron-depleted CAA medium; format: functional, organism-based
Pseudomonas aeruginosa [10] = assay: Antimicrobial activity against Pseudomonas aeruginosa PAO1 assessed as fold increase in pfeA transcription level at 10 uM incubated for 8 hrs in presence of iron-depleted CAA medium by qRT-PCR analysis; format: functional; outline: as §1

| Compound | Activity (Pseudomonas aeruginosa [1]) | Activity (Pseudomonas aeruginosa [2]) | MIC (Pseudomonas aeruginosa [3]) | Activity (Pseudomonas aeruginosa [4]) | MIC (Pseudomonas aeruginosa [5]) | Activity (Pseudomonas aeruginosa [6]) | Activity (Pseudomonas aeruginosa [7]) | Activity (Pseudomonas aeruginosa [8]) | Activity (Pseudomonas aeruginosa [9]) | fold change (FC) (Pseudomonas aeruginosa [10]) |
| --- | --- | --- | --- | --- | --- | --- | --- | --- | --- | --- |
| CC[C@H](C)[C@H](NC(=O)[C@H](CCSC)NC(=O)[C@@H](NC(=O)[C@H](C)NC(=O)CNC(=O)[C@H](CC(C)C)NC(=O)[C@H](CC(=O)O)NC(=O)[C@@H](NC(=O)[C@H](CO)NC(=O)[C@H](CO)NC(=O)[C@H](CC(=O)O)NC(=O)COCC(=O)NCCOCCOCCOCCOCCOCCOCCOCCOCCn1cc(CCCC(=O)Nc2c(CNC(=O)c3cccc(O)c3O)cc(CNC(=O)c3cccc(O)c3O)cc2CNC(=O)c2cccc(O)c2O)nn1)C(C)C)[C@@H](C)O)C(=O)N[C@H](C(=O)N[C@@H](CO)C(=O)N[C@@H](CC(N)=O)C(=O)N[C@@H](CCC(N)=O)C(=O)N[C@@H](CC(C)C)C(=O)NCC(=O)N[C@H](C(=O)N[C@H](C(=O)N[C@@H](CCCCN)C(N)=O)[C@@H](C)CC)[C@@H](C)O)[C@@H](C)O (X1-DSSVDLGATMITSNQLGTIK-NH2) | Active | Active | > 64 µM | Active | > 64 µM | Active | inactive | inactive | inactive | – |
| H-DSSVDLGATMITSNQLGTIK-NH2 | Active | inactive | – | inactive | – | inactive | inactive | inactive | inactive | – |
| H-SLIRVSQDDLVQMSPSVISAARPK-NH2 | Active | inactive | – | inactive | – | inactive | inactive | inactive | inactive | – |
| CC[C@H](C)[C@H](NC(=O)[C@@H](NC(=O)COCC(=O)NCCOCCOCCOCCOCCOCCOCCOCCOCCn1cc(CCCC(=O)Nc2c(CNC(=O)c3cccc(O)c3O)cc(CNC(=O)c3cccc(O)c3O)cc2CNC(=O)c2cccc(O)c2O)nn1)C(C)C)C(=O)N[C@@H](CCC(=O)O)C(=O)N[C@@H](CC(C)C)C(=O)NCC(=O)N[C@@H](CCC(=O)O)C(=O)N[C@@H](CCC(N)=O)C(=O)N[C@H](C(=O)N[C@H](C(=O)N[C@H](C(=O)N[C@@H](C)C(=O)N[C@H](C(=O)N[C@@H](C)C(=O)N[C@@H](CCC(N)=O)C(=O)N[C@@H](CCC(=O)O)C(=O)N[C@@H](CCC(=O)O)C(=O)N[C@H](C(=O)N[C@@H](CCCCN)C(=O)N[C@@H](CCC(N)=O)C(=O)N[C@@H](CCCCN)C(N)=O)[C@@H](C)O)[C@@H](C)O)C(C)C)C(C)C)[C@@H](C)O (X1-VIELGEQTVVATAQEETKQK-NH2) | – | Active | > 64 µM | Active | > 64 µM | – | inactive | – | inactive | – |
| C#CCNC(=O)CN1CCN(CC(=O)NCCNC(=O)c2cccc(O)c2O)CCN(CC(=O)NCCNC(=O)c2cccc(O)c2O)CCN(CC(=O)NCCNC(=O)c2cccc(O)c2O)CC1 | Active | inactive | 64 µM | – | 64 µM | – | Active | inactive | inactive | 2 |
| H-VIELGEQTVVATAQEETKQK-NH2 | Active | inactive | – | inactive | – | inactive | inactive | inactive | inactive | – |
| CC[C@H](C)[C@H](NC(=O)[C@H](CC(C)C)NC(=O)[C@H](CO)NC(=O)COCC(=O)NCCOCCOCCOCCOCCOCCOCCOCCOCCn1cc(CCCC(=O)Nc2c(CNC(=O)c3cccc(O)c3O)cc(CNC(=O)c3cccc(O)c3O)cc2CNC(=O)c2cccc(O)c2O)nn1)C(=O)N[C@@H](CCCNC(=N)N)C(=O)N[C@H](C(=O)N[C@@H](CO)C(=O)N[C@@H](CCC(N)=O)C(=O)N[C@@H](CC(=O)O)C(=O)N[C@@H](CC(=O)O)C(=O)N[C@@H](CC(C)C)C(=O)N[C@H](C(=O)N[C@@H](CCC(N)=O)C(=O)N[C@@H](CCSC)C(=O)N[C@@H](CO)C(=O)N1CCC[C@H]1C(=O)N[C@@H](CO)C(=O)N[C@H](C(=O)N[C@H](C(=O)N[C@@H](CO)C(=O)N[C@@H](C)C(=O)N[C@@H](C)C(=O)N[C@@H](CCCNC(=N)N)C(=O)N1CCC[C@H]1C(=O)N[C@@H](CCCCN)C(N)=O)[C@@H](C)CC)C(C)C)C(C)C)C(C)C (X1-SLIRVSQDDLVQMSPSVISAARPK-NH2) | – | Active | > 64 µM | Active | > 64 µM | – | inactive | – | inactive | – |
| CC[C@H](C)[C@H](NC(=O)[C@H](CCSC)NC(=O)[C@@H](NC(=O)[C@H](C)NC(=O)CNC(=O)[C@H](CC(C)C)NC(=O)[C@H](CC(=O)O)NC(=O)[C@@H](NC(=O)[C@H](CO)NC(=O)[C@H](CO)NC(=O)[C@@H](N)CC(=O)O)C(C)C)[C@@H](C)O)C(=O)N[C@H](C(=O)N[C@@H](CO)C(=O)N[C@@H](CC(N)=O)C(=O)N[C@@H](CCC(N)=O)C(=O)N[C@@H](CC(C)C)C(=O)NCC(=O)N[C@H](C(=O)N[C@H](C(=O)N[C@@H](CCCCNC(=O)COCC(=O)NCCOCCOCCOCCOCCOCCOCCOCCOCCn1cc(CCCC(=O)Nc2c(CNC(=O)c3cccc(O)c3O)cc(CNC(=O)c3cccc(O)c3O)cc2CNC(=O)c2cccc(O)c2O)nn1)C(N)=O)[C@@H](C)CC)[C@@H](C)O)[C@@H](C)O (H-DSSVDLGATMITSNQLGTIK(X1)-NH2) | Active | Active | > 64 µM | Active | > 64 µM | Active | inactive | inactive | inactive | – |
| CC[C@H](C)[C@H](NC(=O)[C@H](CC(C)C)NC(=O)[C@@H](N)CO)C(=O)N[C@@H](CCCNC(=N)N)C(=O)N[C@H](C(=O)N[C@@H](CO)C(=O)N[C@@H](CCC(N)=O)C(=O)N[C@@H](CC(=O)O)C(=O)N[C@@H](CC(=O)O)C(=O)N[C@@H](CC(C)C)C(=O)N[C@H](C(=O)N[C@@H](CCC(N)=O)C(=O)N[C@@H](CCSC)C(=O)N[C@@H](CO)C(=O)N1CCC[C@H]1C(=O)N[C@@H](CO)C(=O)N[C@H](C(=O)N[C@H](C(=O)N[C@@H](CO)C(=O)N[C@@H](C)C(=O)N[C@@H](C)C(=O)N[C@@H](CCCNC(=N)N)C(=O)N1CCC[C@H]1C(=O)N[C@@H](CCCCNC(=O)COCC(=O)NCCOCCOCCOCCOCCOCCOCCOCCOCCn1cc(CCCC(=O)Nc2c(CNC(=O)c3cccc(O)c3O)cc(CNC(=O)c3cccc(O)c3O)cc2CNC(=O)c2cccc(O)c2O)nn1)C(N)=O)[C@@H](C)CC)C(C)C)C(C)C)C(C)C (H-SLIRVSQDDLVQMSPSVISAARPK(X1)-NH2) | – | Active | > 64 µM | Active | > 64 µM | – | inactive | – | inactive | – |
